KCNQ1 inh – blocks the human KCNQ1 potassium channel. CHO-K1 KCNQ1, FluxOR thallium flux fluorescence; stronger effect = higher value. actives 1.3% (n = 310,000). P51787. B-score at 10 µM;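 active means compounds whose thallium flux B-score, printed positive for inhibition, exceeds three library SD while starting fluorescence stays within three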;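 further: channel opened by potassium depolarization with thallium stimulus after 20 min compound exposure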
Target sequence (P51787 whole entry, looked up): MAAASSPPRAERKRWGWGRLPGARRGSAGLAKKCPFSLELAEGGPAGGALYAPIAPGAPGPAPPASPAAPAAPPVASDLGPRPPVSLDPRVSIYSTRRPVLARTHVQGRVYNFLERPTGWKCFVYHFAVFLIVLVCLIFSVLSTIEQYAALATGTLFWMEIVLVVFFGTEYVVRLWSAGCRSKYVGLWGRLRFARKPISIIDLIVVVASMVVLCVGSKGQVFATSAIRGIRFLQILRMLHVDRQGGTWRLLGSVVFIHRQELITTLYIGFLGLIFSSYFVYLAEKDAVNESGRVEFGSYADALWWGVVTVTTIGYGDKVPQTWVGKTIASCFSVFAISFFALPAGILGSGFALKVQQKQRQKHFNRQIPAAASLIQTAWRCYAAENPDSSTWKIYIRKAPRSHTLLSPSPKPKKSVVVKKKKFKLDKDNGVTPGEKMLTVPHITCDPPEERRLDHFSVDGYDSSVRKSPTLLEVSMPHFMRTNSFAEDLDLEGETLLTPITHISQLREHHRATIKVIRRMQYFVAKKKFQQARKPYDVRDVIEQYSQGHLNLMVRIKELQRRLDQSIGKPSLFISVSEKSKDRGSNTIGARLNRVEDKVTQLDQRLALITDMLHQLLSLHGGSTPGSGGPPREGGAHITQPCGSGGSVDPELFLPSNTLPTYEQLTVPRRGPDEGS
KCNQ1 act – potentiators or activators of human KCNQ1 potassium channel | CHO-K1 KCNQ1, thallium flux FluxOR fluorescence; stronger effect = higher value | B-score at 10 µM | P51787 | actives 0.35% (n = 310,000);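 active means fluorescence ratio B-score, a plate-corrected score, at least three library SD, with initial intensity B-score within 5 SD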
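Medium – assay buffer, equal DMSO in all wells · Material – CHO-K1 cell line with stable KCNQ1 potassium channel expression · Signal – kinetic FluxOR thallium fluorescence, 10-s 1-Hz baseline, 110-s post-stimulus read · Compound – single concentration per compound, DMSO matched to controls · Schedule – 37 °C overnight plating, 90-min dark dye load, 20-min compound pretreatment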
KCC2 mod – modulates chloride dependent transport by human KCC2. B-score of Tl+ flux slope (higher = more flux/activation; lower = inhibition) at 10 µM. KCC2 cells, thallium flux FluoZin-2 fluorescence. actives 2.2% (n = 190,000). Q9H2X9. AID 1456;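 active means thallium flux slope and its plate-corrected score both differing from the plate sample mean at a set confidence after two filtering rounds, in either direction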;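 further: slope of fluorescence scaled to starting intensity during 10 to 20 s after thallium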
hERG protect – shields human hERG channel from block by proarrhythmic agents. CHO-hERG, FluxOR thallium flux, dofetilide IC70 present. activation (rescue from dofetilide block), less the hit threshold, % at 10 µM. actives 0.51% (n = 310,000);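 active means activation above the mean of controls blocked by dofetilide plus 5 SD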;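 further: thallium influx through hERG after potassium depolarization seen as dye fluorescence rise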
KCNK3 inh – human KCNK3 channel inhibition, primary screen; O14649; AID 602410; CHO-KCNK3 thallium flux, FluxOR fluorescence; stronger effect = lower value; B-score at 10 µM; actives 0.84% (n = 340,000);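 active means B-score under library mean minus 4 SD, starting fluorescence ratio at most library mean plus 5 SD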;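 further: more negative B-score means stronger inhibition of thallium flux through KCNK3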
KCNK9 block – blocks the human KCNK9 two-pore domain potassium channel | Q9NPC2 | HEK293 KCNK9, FluxOR thallium flux fluorescence; stronger effect = lower value | B-score at 10 µM | actives 1.2% (n = 310,000) | AID 488922;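 active means ratio B-score over 3 SD below the library mean, with starting fluorescence within 5 SD of its mean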;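 further: negative B-score means less thallium flux so channel inhibition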
KCNK9 block conf – confirmation of human KCNK9 potassium channel inhibitors; shares compounds with KCNK9 block; HEK293 KCNK9 cells, FluxOR thallium flux fluorescence; inhibition, % at 10 µM; actives 43% (n = 4,900);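 active means thallium signal inhibited by more than 5 SD of the compound-free buffer control wells, on both duplicate plates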;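 further: 0% = assay buffer control wells without compound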
Kir21 sel – tests whether KCNK9 modulators also affect mouse Kir2.1 | shares compounds with KCNK9 block | Kir2.1 cells, FluxOR thallium flux fluorescence | inhibition, % at 10 µM | actives 4% (n = 4,900);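 active means thallium signal drop more than 5 SD beyond the mean of the no-compound control wells, seen in both duplicate plates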;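 further: signal is fluorescence rise after thallium addition divided by baseline fluorescence; plate controls were assay buffer only for no effect and full block by chlorpromazine control for full effect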
KCNK9 uninduced – non-induced cell nonspecific activity of KCNK9 modulators; inhibition, % at 10 µM; non-induced KCNK9-HEK293, FluxOR thallium flux; actives 40% (n = 4,900); shares compounds with KCNK9 block;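 active means thallium signal drop beyond 5 SD of the untreated control mean, on both duplicate plates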;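 further: plate controls were buffer only IC0 wells for no effect and SID17386958 at its maximal inhibitory level for full effect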
KCNK3 confirm – human KCNK3 channel inhibition, confirmation assay; ratio percent of control, % at 10 µM; CHO-KCNK3 thallium flux, FluxOR fluorescence; 0% buffer, 100% carvedilol maximal block; actives 99% (n = 2,400); shares compounds with KCNK3 inh;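 active means ratio percent of control, averaged over triplicates, above buffer control mean plus 5 SD, cut at about 64% in these data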;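 further: ratio is the fluorescence rise from min to max over baseline after thallium stimulus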
KCNK3 uninduced – KCNK3 inhibitor counter-screen hit in non-induced cells; shares compounds with KCNK3 inh; thallium flux ratio (lower = more inhibition) at 10 µM; actives 40% (n = 2,400); non-induced KCNK3 parental cells, FluxOR thallium flux; stronger effect = lower value; AID 651747;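 active means thallium flux ratio, averaged over three wells, more than 5 SD below the buffer control mean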;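 further: host cells are CHO cells without KCNK3 induction; ratio is peak minus trough fluorescence over baseline then normalized to buffer controls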
Numbers without * were called inactive. Shown are actives, neighbours in structure and some others; about 4.1% of the full set was active somewhere.

Results for Clc1ccc(CSc2snnc2-c2ccccc2)cc1 ?
KCNQ1 inh: inactive; KCNQ1 act: inactive; hERG protect: -3; KCNK3 inh: -12*; KCNK9 block: -8.6*; KCNK9 block conf: 30%*; Kir21 sel: inactive; KCNK9 uninduced: 45%*; KCNK3 confirm: 96*; KCNK3 uninduced: inactive

Results for CCN(CC)S(=O)(=O)c1ccc(C(=O)Nc2nnc(-c3ccco3)o2)cc1 ?
KCNQ1 inh: inactive; KCNQ1 act: inactive; KCC2 mod: 0.012; hERG protect: -9; KCNK3 inh: inactive; KCNK9 block: inactive

Results for Cn1nc(-c2ccccc2)c(-c2nc(-c3cccc(Cl)c3)no2)c1Cl ?
KCNQ1 inh: inactive; KCNQ1 act: inactive; KCC2 mod: 0.62; hERG protect: -10; KCNK3 inh: -8.8*; KCNK9 block: -9.6*; KCNK9 block conf: 33%*; Kir21 sel: inactive; KCNK9 uninduced: 30%*; KCNK3 confirm: 103*; KCNK3 uninduced: inactive

Results for COc1ccc(NC(=S)N(CCN2CCCCC2)Cc2ccco2)cc1 ?
KCNQ1 inh: inactive; KCNQ1 act: inactive; KCC2 mod: -0.025; hERG protect: -21; KCNK3 inh: inactive; KCNK9 block: inactive

What do the screens show for `CCc1ccc(NC(=O)CN(N=Nc2nonc2C)c2nonc2C)cc1`?
KCNQ1 inh: inactive; KCNQ1 act: inactive; KCC2 mod: -3.1; hERG protect: -14; KCNK3 inh: -11*; KCNK9 block: -9*; KCNK9 block conf: 64%*; Kir21 sel: inactive; KCNK9 uninduced: 34%*; KCNK3 confirm: 115*; KCNK3 uninduced: inactive

Results for O=S(=O)(c1ccccc1)N1N=C(c2ccc(Br)cc2)CC1c1ccco1 (stereo not drawn) ?
KCNQ1 inh: inactive; KCNQ1 act: inactive; hERG protect: -8; KCNK3 inh: -10*; KCNK9 block: -11*; KCNK9 block conf: 38%*; Kir21 sel: inactive; KCNK9 uninduced: 39%*; KCNK3 confirm: 103*; KCNK3 uninduced: inactive

Results for COc1ccccc1OCC(=O)Nc1cccc(-c2nc3ccccc3o2)c1 ?
KCNQ1 inh: inactive; KCNQ1 act: inactive; KCC2 mod: 0.84; hERG protect: -3; KCNK3 inh: inactive; KCNK9 block: -12*; KCNK9 block conf: 45%*; Kir21 sel: inactive; KCNK9 uninduced: inactive; KCNK3 confirm: 114*; KCNK3 uninduced: inactive

Results for CC(C)Oc1ccc(S(=O)(=O)N2CCOCC2)cc1NC(=O)c1ccc(N2CCCC2=O)cc1 ?
KCNQ1 inh: inactive; KCNQ1 act: inactive; hERG protect: -19; KCNK3 inh: inactive; KCNK9 block: inactive

How did CN1CCN(CCCNC(=O)c2ccc(/C=C3\Sc4ccccc4N(Cc4ccccc4F)C3=O)cc2)CC1 do in these assays?
KCNQ1 inh: inactive; KCNQ1 act: inactive; KCC2 mod: 0.56; hERG protect: -39; KCNK3 inh: inactive; KCNK9 block: inactive

What do the screens show for `O=C(/C=C/Nc1ccccc1C(F)(F)F)c1ccco1`?
KCNQ1 inh: inactive; KCNQ1 act: inactive; KCC2 mod: -0.4; hERG protect: -1; KCNK3 inh: -9.1*; KCNK9 block: -8.8*; KCNK9 block conf: inactive; Kir21 sel: inactive; KCNK9 uninduced: inactive; KCNK3 confirm: 90*; KCNK3 uninduced: inactive

What do the screens show for `O=C(NCc1ccc(F)cc1)c1cc2c(cc1Cl)N1CCCCCC1=NS2(=O)=O`?
KCNK3 inh: inactive

How did NC(=O)C1CCN(C(=O)CCSc2ccc(Cl)cc2)CC1 do in these assays?
KCNQ1 inh: inactive; KCNQ1 act: inactive; hERG protect: -1; KCNK3 inh: inactive; KCNK9 block: inactive

Results for O=C(N/N=C/C(Br)=C/c1ccccc1)c1ccccc1F ?
KCNQ1 inh: inactive; KCNQ1 act: inactive; hERG protect: 3; KCNK3 inh: -9.4*; KCNK9 block: -9.2*; KCNK9 block conf: 28%*; Kir21 sel: inactive; KCNK9 uninduced: inactive; KCNK3 confirm: 98*; KCNK3 uninduced: inactive

Results for COCCN(C(=O)COC(=O)C12CC3CC(CC(C3)C1)C2)c1c(N)n(Cc2ccccc2)c(=O)[nH]c1=O ?
KCNK3 inh: inactive

Results for CCc1cc(C(=O)N2CCN(C(=O)c3ccccc3)CC2)sc1C ?
KCNK3 inh: inactive

What do the screens show for `CC(C)C1OC(c2cccc(NC(=O)c3cccs3)c2)OCC1(C)C` (stereo not drawn)?
KCNQ1 inh: inactive; KCNQ1 act: inactive; KCC2 mod: 0.31; hERG protect: -17; KCNK3 inh: -9.5*; KCNK9 block: -8.5*; KCNK9 block conf: 50%*; Kir21 sel: inactive; KCNK9 uninduced: 44%*; KCNK3 confirm: 114*; KCNK3 uninduced: 0.16*

How did CC(=O)Nc1c(Cl)c2c(c(Cl)c1Br)-c1ccc(Cl)cc1C2 do in these assays?
KCNK3 inh: inactive

How did CCOC(=O)c1cccc(NC(=O)Cn2nc(C)n3cccc3c2=O)c1 do in these assays?
KCNQ1 inh: inactive; KCNQ1 act: inactive; hERG protect: -8; KCNK3 inh: inactive; KCNK9 block: inactive

How did Cc1cc(NC(=O)CSc2ccc(-c3cccc([N+](=O)[O-])c3)nn2)no1 do in these assays?
KCNQ1 inh: inactive; KCNQ1 act: inactive; KCC2 mod: -1.4; hERG protect: -4; KCNK3 inh: inactive; KCNK9 block: inactive

Results for O=C(Oc1ccc(C(=S)N2CCOCC2)cc1Br)c1cc(Cl)ccc1Cl ?
KCNQ1 inh: inactive; KCNQ1 act: inactive; KCC2 mod: -0.038; hERG protect: -8; KCNK3 inh: -9.4*; KCNK9 block: -14*; KCNK9 block conf: 48%*; Kir21 sel: inactive; KCNK9 uninduced: 35%*; KCNK3 confirm: 99*; KCNK3 uninduced: inactive

Bioassay records deposited in PubChem BioAssay by several laboratories.
